# Measurements as given in ChEMBL document CHEMBL1122443, “Synthesis and antitumor evaluation of selected 5,6-disubstituted 1(2)H-indazole-4,7-diones” (1983).
# Active and inactive are the calls of the source. No cut-off for these calls is given here.
# Assays:
# [1] = system: Mus musculus; test: Antitumor activity in CF1 mice bearing Ehrlich ascites carcinoma measured as percentage inhibition at 8 mg/kg; IA means inactive; type: functional, organism-based; set-up: dose 8 mg/kg
# Outline: (§1)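 Ehrlich ascites model in male CF1 mice (22–25 g): 2 × 10⁶ cells ip on day 0, ip dosing days 1–8, kill on day 9. Percent inhibition = 100 − [(treated volume × treated ascrit)/(control volume × control ascrit)]. Greater than 80% was taken as significant. Vehicle was 0.05% Tween 80, alone or with 5% absolute EtOH. 6-Mercaptopurine was the positive control.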
# [2] = system: Mus musculus; test: Antitumor activity in 6 CF1 mice bearing Ehrlich ascites carcinoma measured as survivors on day 9 at 5 mg/kg; 6/6; type: functional
# [3] = system: Mus musculus; test: Antitumor activity in CF1 mice bearing Ehrlich ascites carcinoma measured as ascites volume at 8 mg/kg; type: functional
# Outline: (§2)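 Male CF1 mice (22–25 g) received 2 × 10⁶ Ehrlich carcinoma cells ip on day 0. Dosing was ip daily on days 1–8, with sacrifice on day 9. Ascites fluid volume per mouse and ascrit (packed cell volume) were measured for each group. Vehicle was 0.05% Tween 80, or 5% absolute EtOH in 0.05% Tween 80, used for both compound and control. 6-Mercaptopurine was the positive control.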
# [4] = system: Mus musculus; test: Antitumor activity in 6 CF1 mice bearing Ehrlich ascites carcinoma measured as survivors on day 9 at 8 mg/kg; 6/6; type: functional
# [5] = system: Mus musculus; test: Antitumor activity in CF1 mice bearing Ehrlich ascites carcinoma measured as percentage inhibition at 3 mg/kg; type: functional; outline: as §1
# [6] = system: Mus musculus; test: (§3) Antitumor activity in CF1 mice bearing Ehrlich ascites carcinoma measured as percent ascrit packed cell volume at 3 mg/kg; type: functional; outline: as §2
# [7] = system: Mus musculus; test: Antitumor activity in CF1 mice bearing Ehrlich ascites carcinoma measured as ascites volume at 5 mg/kg; type: functional; outline: as §2
# [8] = system: Mus musculus; test: Antitumor activity in CF1 mice bearing Ehrlich ascites carcinoma measured as percent ascrit packed cell volume at 5 mg/kg; type: functional; outline: as §2
# [9] = system: Mus musculus; test: Antitumor activity in CF1 mice bearing Ehrlich ascites carcinoma measured as ascites volume at 3 mg/kg; type: functional; outline: as §2
# [10] = system: Mus musculus; test: Antitumor activity in 6 CF1 mice bearing Ehrlich ascites carcinoma measured as survivors on day 9 at 3 mg/kg; 6/6; type: functional
# [11] = system: Mus musculus; test: Antitumor activity in CF1 mice bearing Ehrlich ascites carcinoma measured as percentage inhibition at 5 mg/kg; type: functional; outline: as §1
# [12] = system: Mus musculus; test: Antitumor activity in CF1 mice bearing Ehrlich ascites carcinoma measured as percent ascrit packed cell volume at 8 mg/kg; type: functional; outline: as §2
# [13] = system: Mus musculus; test: Antitumor activity in 6 CF1 mice bearing Ehrlich ascites carcinoma measured as survivors on day 9 at 5 mg/kg; 5/6; type: functional
# [14] = system: Mus musculus; test: Antitumor activity in 6 CF1 mice bearing Ehrlich ascites carcinoma measured as survivors on day 9 at 8 mg/kg; 5/6; type: functional
# [15] = system: Mus musculus; test: as §3; type: functional; remark: listed apart in the source
# Outline: (§4)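 CF1 male mice (22–25 g) were inoculated ip with 2 × 10⁶ Ehrlich cells on day 0 and treated ip on days 1–8 in 0.05% Tween 80 or 5% EtOH/0.05% Tween 80 vehicle. On day 9 the mice were sacrificed, and the ascrit (packed cell volume) of the ascites fluid was determined.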
# [16] = system: Mus musculus; test: (§5) Antitumor activity in CF1 mice bearing Ehrlich ascites carcinoma measured as percentage inhibition at 8 mg/kg; type: functional; outline: as §1
# [17] = system: Mus musculus; test: Average days survived for treated / average days survived for control at 25 (mg/kg); 17.6/9.5; type: functional
# [18] = system: Mus musculus; test: Anti tumor activity in mice bearing lymphocytic leukemia P-388 at 25 mg/kg; type: functional
# Outline: (§6)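 Male BDF1 mice (20–23 g) were inoculated ip with 1 × 10⁶ P-388 leukemia cells on day 0. Compound was given ip once daily on days 1–14 in 0.05% Tween 80 vehicle, with a vehicle control group and 5-fluorouracil as positive control. Activity was scored as % T/C, average days survived treated/control, with >125% taken as significant.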
# [19] = system: Mus musculus; test: Antitumor activity in CF1 mice bearing Ehrlich ascites carcinoma measured as ascites volume at 10 mg/kg; type: functional
# Outline: (§7)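 Ehrlich ascites cells (2 × 10⁶) were implanted ip in male CF1 mice (22–25 g) on day 0. Dosing was ip on days 1–8 in 0.05% Tween 80 or 5% EtOH/0.05% Tween 80, with vehicle controls. Mice were killed on day 9, and ascites fluid volume per mouse was measured.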
# [20] = system: Mus musculus; test: Antitumor activity in CF1 mice bearing Ehrlich ascites carcinoma measured as survivors on day 9 at 5 mg/kg; 6/6; type: functional
# [21] = system: Mus musculus; test: Average days survived for treated / average days survived for control at 1 (mg/kg); 10/9.2; type: functional
# [22] = system: Mus musculus; test: Antitumor activity in CF1 mice bearing Ehrlich ascites carcinoma measured as percentage inhibition at 10 mg/kg; IA= inactive; type: functional, organism-based; set-up: dose 10 mg/kg
# Outline: (§8)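 In the Ehrlich ascites model, male CF1 mice (22–25 g) received 2 × 10⁶ cells ip on day 0 and compound ip on days 1–8, with a vehicle of 0.05% Tween 80 ± 5% EtOH. Ascites volume and ascrit were taken on day 9. % inhibition = 100 − [(vol × ascrit, treated)/(vol × ascrit, control)], with >80% taken as significant.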
# [23] = system: Mus musculus; test: Antitumor activity in CF1 mice bearing Ehrlich ascites carcinoma measured as survivors on day 9 at 8 mg/kg; 6/6; type: functional
# Outline: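 Male CF1 mice (22–25 g) were given 2 × 10⁶ Ehrlich carcinoma cells ip on day 0. Compounds were dosed ip on days 1–8 in 0.05% Tween 80 or in 5% absolute EtOH in 0.05% Tween 80, with vehicle-treated controls. Mice were killed on day 9, and ascites volume and ascrit (packed cell volume) were measured per mouse.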
# [24] = system: Mus musculus; test: Antitumor activity in CF1 mice bearing Ehrlich ascites carcinoma measured as percentage inhibition at 1 mg/kg; IA= inactive; type: functional, organism-based; set-up: dose 1 mg/kg; outline: as §8
# [25] = system: Mus musculus; test: Antitumor activity in CF1 mice bearing Ehrlich ascites carcinoma measured as ascites volume at 1 mg/kg; type: functional; outline: as §7
# [26] = system: Mus musculus; test: Antitumor activity in CF1 mice bearing Ehrlich ascites carcinoma measured as survivors on day 9 at 10 mg/kg; 6/6; type: functional
# [27] = system: Mus musculus; test: Antitumor activity in CF1 mice bearing Ehrlich ascites carcinoma measured as survivors on day 9 at 1 mg/kg; 6/6; type: functional
# [28] = system: Mus musculus; test: Anti tumor activity in mice bearing lymphocytic leukemia P-388 at 1 mg/kg; type: functional; outline: as §6
# [29] = system: Mus musculus; test: Antitumor activity in CF1 mice bearing Ehrlich ascites carcinoma measured as percent ascrit packed cell volume at 1 mg/kg; type: functional; outline: as §4
# [30] = system: Mus musculus; test: as §5; type: functional; outline: as §8; remark: listed apart in the source
# [31] = system: Mus musculus; test: Antitumor activity in CF1 mice bearing Ehrlich ascites carcinoma measured as percent ascrit packed cell volume at 10 mg/kg; type: functional; outline: as §4
smiles,measurement,setting,value
Cn1ncc2c1C(=O)C(Cl)=C(N)C2=O,inhibition,[1],inactive
same,Survivors,[2],6
same,ascites volume,[3],1.9 ml mouse-1
same,Survivors,[4],6
same,inhibition in vivo at 3 mg/kg,[5],25.3%
same,packed cell volume,[6],44%
same,ascites volume,[7],1 ml mouse-1
same,packed cell volume,[8],35.4%
same,ascites volume,[9],2 ml mouse-1
same,Survivors,[10],6
same,inhibition in vivo at 5 mg/kg,[11],8.4%
same,packed cell volume,[12],33.9%
CC(=O)NC1=C(Cl)C(=O)c2c(cnn2C)C1=O,ascites volume,[3],0.62 ml mouse-1
same,Survivors,[13],5
same,inhibition in vivo at 3 mg/kg,[5],67.8%
same,Survivors,[14],5
same,ascites volume,[7],0.56 ml mouse-1
same,packed cell volume,[8],29%
same,ascites volume,[9],1.7 ml mouse-1
same,Survivors,[10],6
same,inhibition in vivo at 5 mg/kg,[11],90%
same,packed cell volume,[15],20%
same,packed cell volume,[12],37.9%
same,inhibition in vivo at 8 mg/kg,[16],61.7%
O=c1[nH]cc(F)c(=O)[nH]1 [FLUOROURACIL],Average survival (days),[17],17.6
same,T/C,[18],186%
COC1=C(N2CC2)C(=O)c2cnn(C)c2C1=O,ascites volume,[19],2.2 ml mouse-1
same,Survivors,[20],6
same,ascites volume,[3],0.32 ml mouse-1
same,Average survival (days),[21],10
same,inhibition,[22],inactive
same,Survivors,[23],6
same,inhibition,[24],inactive
same,ascites volume,[25],4.2 ml mouse-1
same,Survivors,[26],6
same,ascites volume,[7],0.7 ml mouse-1
same,Survivors,[27],6
same,packed cell volume,[8],34.6%
same,T/C,[28],109%
same,packed cell volume,[29],39.8%
same,inhibition in vivo at 8 mg/kg,[30],64.1%
same,inhibition in vivo at 5 mg/kg,[11],39.4%
same,packed cell volume,[31],30.7%
same,packed cell volume,[12],36.2%
